# pIC50: −log10 of the molar value.
# Assays:
# Leukemia cell = assay: Potency index, ratio of 5-fluorouracil GI50 to compound GI50 for human leukemia cells; type: functional
# Procedure, shortened: (§1)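 GI50 for each cell line came from NCI panel testing over a 5-log dose range, with 5-fluorouracil tested alongside as the reference drug. The index relates the 5-fluorouracil GI50 to the compound GI50 within each tumour subpanel.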
# [1] = Growth inhibition of human renal cancer cells after 48 hrs by SRB assay; type: functional; settings: Cancer cell lines
# Procedure, shortened: (§2)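 Follow-up NCI panel testing over a 5-log dose range for each cell line. GI50, TGI and LC50 were monitored, with 5-fluorouracil run as the positive control. Values are grouped by tumour subpanel.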
# Cancer cell lines [2] = assay: Potency index, ratio of 5-fluorouracil GI50 to compound GI50 for human breast cancer cells; type: functional; procedure, shortened: as §1
# [3] = Growth inhibition of human MDA-MB-468 cells at 10 uM after 48 hrs by SRB assay relative to control; type: functional; settings: MDA-MB-468, 48 h, read-out: GI
# Procedure, shortened: (§3)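 NCI 60-cell-line panel, nine tumor subpanels; compounds tested at a single dose of 10 μM in the primary screen.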
# [4] = Growth inhibition of human NCI/ADR-RES cells at 10 uM after 48 hrs by SRB assay relative to control; type: functional; settings: read-out: GI; procedure, shortened: as §3
# Dihydrofolate reductase = biological target: T1, Dihydrofolate reductase (Bos taurus, UniProt P00376); assay: Inhibition of bovine liver DHFR preincubated for 2 mins followed by addition of FH2 as substrate and NADPH
# T1 sequence (P00376 whole entry): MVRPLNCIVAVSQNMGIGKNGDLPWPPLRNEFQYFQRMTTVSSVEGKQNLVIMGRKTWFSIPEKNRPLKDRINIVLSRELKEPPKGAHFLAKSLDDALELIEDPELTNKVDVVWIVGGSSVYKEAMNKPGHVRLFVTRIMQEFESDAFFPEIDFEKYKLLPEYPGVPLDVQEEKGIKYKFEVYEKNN
# [5] = Growth inhibition of human KM12 cells at 10 uM after 48 hrs by SRB assay relative to control; type: functional; settings: KM12, 48 h, read-out: GI; procedure, shortened: as §3
# [6] = Growth inhibition of human HOP92 cells at 10 uM after 48 hrs by SRB assay relative to control; type: functional; settings: HOP-92, 48 h, read-out: GI; procedure, shortened: as §3
# [7] = Growth inhibition of human CNS cancer cells after 48 hrs by SRB assay; type: functional; settings: Cancer cell lines
# Procedure, shortened: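 Five-log dose range against NCI tumor cell lines, monitoring GI50, TGI and LC50 for each cell line; MG-MID values derived across the panel; 5-fluorouracil positive control.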
# [8] = Growth inhibition of human A498 cells at 10 uM after 48 hrs by SRB assay relative to control; type: functional; settings: A498, 48 h, read-out: GI; procedure, shortened: as §3
# [9] = Growth inhibition of human RXF393 cells at 10 uM after 48 hrs by SRB assay relative to control; type: functional; settings: RXF 393, 48 h, read-out: GI; procedure, shortened: as §3
# Cancer cell lines [10] = assay: Potency index, ratio of 5-fluorouracil GI50 to compound GI50 for human ovarian cancer cells; type: functional; procedure, shortened: as §1
# [11] = Growth inhibition of human NCI-H23 cells at 10 uM after 48 hrs by SRB assay relative to control; type: functional; settings: NCI-H23, 48 h, read-out: GI; procedure, shortened: as §3
# [12] = Growth inhibition of human HOP62 cells at 10 uM after 48 hrs by SRB assay relative to control; type: functional; settings: HOP-62, 48 h, read-out: GI; procedure, shortened: as §3
# [13] = Growth inhibition of human leukemia cells after 48 hrs by SRB assay; type: functional; settings: Leukemia cell; procedure, shortened: as §2
# [14] = Growth inhibition of human SR cells at 10 uM after 48 hrs by SRB assay relative to control; type: functional; settings: read-out: GI
# Procedure, shortened: (§4)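 Primary screen across the full NCI 60 human tumour cell line panel, which covers nine tumour subpanels. A single dose of 10 μM was applied to each line, and growth was recorded for each cell line.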
# [15] = Growth inhibition of human ovarian cancer cells after 48 hrs by SRB assay; type: functional; settings: Cancer cell lines; procedure, shortened: as §2
# [16] = Growth inhibition of human NCI-H522 cells at 10 uM after 48 hrs by SRB assay relative to control; type: functional; settings: NCI-H522, 48 h, read-out: GI; procedure, shortened: as §3
# Cancer cell lines [17] = assay: Potency index, ratio of 5-fluorouracil GI50 to compound GI50 for human CNS cancer cells; type: functional; procedure, shortened: as §1
# [18] = Growth inhibition of human M14 cells at 10 uM after 48 hrs by SRB assay relative to control; type: functional; settings: M14, 48 h, read-out: GI; procedure, shortened: as §3
# [19] = Growth inhibition of human SNB75 cells at 10 uM after 48 hrs by SRB assay relative to control; type: functional; settings: SNB-75, 48 h, read-out: GI; procedure, shortened: as §4
# [20] = Growth inhibition of human UACC257 cells at 10 uM after 48 hrs by SRB assay relative to control; type: functional; settings: UACC-257, 48 h, read-out: GI; procedure, shortened: as §4
# [21] = Growth inhibition of human PC3 cells at 10 uM after 48 hrs by SRB assay relative to control; type: functional; settings: PC-3, 48 h, read-out: GI; procedure, shortened: as §3
# [22] = Growth inhibition of human MCF7 cells at 10 uM after 48 hrs by SRB assay relative to control; type: functional; settings: MCF7, 48 h, read-out: GI; procedure, shortened: as §3
# [23] = Growth inhibition of human Caki1 cells at 10 uM after 48 hrs by SRB assay relative to control; type: functional; settings: CAKI-1, 48 h, read-out: GI; procedure, shortened: as §3
# [24] = Growth inhibition of human SW620 cells at 10 uM after 48 hrs by SRB assay relative to control; type: functional; settings: SW-620, 48 h, read-out: GI; procedure, shortened: as §4
# [25] = Growth inhibition of human MDA-MB-231 cells at 10 uM after 48 hrs by SRB assay relative to control; type: functional; settings: MDA-MB-231, 48 h, read-out: GI; procedure, shortened: as §3
# [26] = Growth inhibition of human OVCAR3 cells at 10 uM after 48 hrs by SRB assay relative to control; type: functional; settings: OVCAR-3, 48 h, read-out: GI; procedure, shortened: as §3
# Melanoma cell = assay: Potency index, ratio of 5-fluorouracil GI50 to compound GI50 for human melanoma cells; type: functional; procedure, shortened: as §1
# [27] = Growth inhibition of human BT549 cells at 10 uM after 48 hrs by SRB assay relative to control; type: functional; settings: BT-549, 48 h, read-out: GI; procedure, shortened: as §3
# Cancer cell lines [28] = assay: Potency index, ratio of 5-fluorouracil GI50 to compound GI50 for human renal cancer cells; type: functional; procedure, shortened: as §1
# [29] = Growth inhibition of human SKOV3 cells at 10 uM after 48 hrs by SRB assay relative to control; type: functional; settings: SK-OV-3, 48 h, read-out: GI; procedure, shortened: as §4
# [30] = Growth inhibition of human HL-60(TB) cells at 10 uM after 48 hrs by SRB assay relative to control; type: functional; settings: HL-60, 48 h, read-out: GI
# Procedure, shortened: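 NCI disease-oriented human tumour cell line screen: primary single-dose assay at 10 μM across the full 60-cell-line panel spanning nine tumour subpanels.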
# [31] = Growth inhibition of human SF295 cells at 10 uM after 48 hrs by SRB assay relative to control; type: functional; settings: SF-295, 48 h, read-out: GI; procedure, shortened: as §3
# [32] = Growth inhibition of human SF268 cells at 10 uM after 48 hrs by SRB assay relative to control; type: functional; settings: SF-268, 48 h, read-out: GI; procedure, shortened: as §3
smiles,measurement,setting,value
COc1ccc(-n2c(SCc3cc(OC)c(OC)c(OC)c3)nc3ccc(C)cc3c2=O)cc1,RatioGI50,Leukemia cell,2 - 10
same,GI50,[1],39.7 µM
same,LC50,[1],> 100 µM
same,TGI,[1],88.1 µM
same,RatioGI50,Cancer cell lines [2],2 - 10
same,inhibition of growth at 10 µM,[3],53.2%
same,inhibition of growth at 10 µM,[4],54.2%
same,pIC50,Dihydrofolate reductase,5.00
same,inhibition of growth at 10 µM,[5],64.7%
same,inhibition of growth at 10 µM,[6],< 10%
same,GI50,[7],30.9 µM
same,"LC50 (lethal concentration, 50% net cell kill)",[7],> 100 µM
same,TGI,[7],> 100 µM
same,inhibition of growth at 10 µM,[8],62%
same,inhibition of growth at 10 µM,[9],47.2%
same,RatioGI50,Cancer cell lines [10],2 - 10
same,inhibition of growth at 10 µM,[11],30.1%
same,inhibition of growth at 10 µM,[12],34.8%
same,GI50,[13],3.4 µM
same,TGI,[13],90.2 µM
same,CC50,[13]; read-out: LC50 (the source's name),> 100 µM
same,inhibition of growth at 10 µM,[14],77%
same,GI50,[15],46.9 µM
same,LC50 (50% lethal concentration),[15],> 100 µM
same,inhibition of growth at 10 µM,[16],60.7%
same,RatioGI50,Cancer cell lines [17],2 - 10
same,inhibition of growth at 10 µM,[18],46.2%
same,inhibition of growth at 10 µM,[19],55.6%
same,inhibition of growth at 10 µM,[20],22.7%
same,inhibition of growth at 10 µM,[21],25%
same,inhibition of growth at 10 µM,[22],75.2%
same,inhibition of growth at 10 µM,[23],45.8%
same,inhibition of growth at 10 µM,[24],50.7%
same,inhibition of growth at 10 µM,[25],40.3%
same,inhibition of growth at 10 µM,[26],40.1%
same,RatioGI50,Melanoma cell,2 - 10
same,inhibition of growth at 10 µM,[27],28.6%
same,RatioGI50,Cancer cell lines [28],2 - 10
same,inhibition of growth at 10 µM,[29],26.3%
same,inhibition of growth at 10 µM,[30],68.9%
same,inhibition of growth at 10 µM,[31],48.6%
same,inhibition of growth at 10 µM,[32],19.4%
COc1ccc(CSc2nc3cc(OC)c(OC)cc3c(=O)n2-c2ccc(OC)cc2OC)cc1,inhibition of growth at 10 µM,[3],25.7%
same,inhibition of growth at 10 µM,[4],20.5%
same,pIC50,Dihydrofolate reductase,6.52
same,inhibition of growth at 10 µM,[5],21.9%
same,inhibition of growth at 10 µM,[6],24.5%
same,inhibition of growth at 10 µM,[8],41.4%
same,inhibition of growth at 10 µM,[9],24.5%
same,inhibition of growth at 10 µM,[11],21.7%
same,inhibition of growth at 10 µM,[12],< 10%
same,inhibition of growth at 10 µM,[14],40.6%
same,inhibition of growth at 10 µM,[16],31.4%
same,inhibition of growth at 10 µM,[18],< 10%
same,inhibition of growth at 10 µM,[19],< 10%
same,inhibition of growth at 10 µM,[20],< 10%
same,inhibition of growth at 10 µM,[21],44.4%
same,inhibition of growth at 10 µM,[22],16.9%
same,inhibition of growth at 10 µM,[23],31.3%
same,inhibition of growth at 10 µM,[24],< 10%
same,inhibition of growth at 10 µM,[25],24.6%
same,inhibition of growth at 10 µM,[26],< 10%
same,inhibition of growth at 10 µM,[27],< 10%
same,inhibition of growth at 10 µM,[29],< 10%
same,inhibition of growth at 10 µM,[30],< 10%
same,inhibition of growth at 10 µM,[31],10.4%
same,inhibition of growth at 10 µM,[32],13.7%
